# According to ChEMBL document CHEMBL3120060, “Synthesis, in vitro anticancer evaluation and in silico studies of novel imidazo[2,1-b]thiazole derivatives bearing pyrazole moieties” (2014):
# Key:
# Format in all cases: functional
# [1] = tested on: SK-MEL-2; experiment: Cytotoxicity against human SK-MEL-2 cells assessed as cell growth at 10 uM after 48 hrs by SRB assay; settings: SK-MEL-2, 48 h, read-out: Activity
# Outline: (§1)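 NCI-60 single-dose screen. Cell lines grown in RPMI 1640 with 5% FBS and 2 mM L-glutamine, plated at 5000–40,000 cells/well according to doubling time, then preincubated 24 h at 37 °C in 5% CO2. Compounds dissolved in DMSO, tested at 10^-5 M for 48 h. Adherent cells fixed with cold TCA (10% final) and stained with 0.4% SRB in 1% acetic acid. Growth expressed as percent of untreated control.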
# [2] = tested on: MDA-MB-468; experiment: Cytotoxicity against human MDA-MB-468 cells assessed as cell growth at 10 uM after 48 hrs by SRB assay; settings: MDA-MB-468, 48 h, read-out: Activity; outline: as §1
# [3] = tested on: UACC-62; experiment: Cytotoxicity against human UACC62 cells assessed as cell growth at 10 uM after 48 hrs by SRB assay; settings: UACC-62, 48 h, read-out: Activity
# Outline: (§2)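 NCI-60 single-dose screen at 10^-5 M. Adherent lines are grown in RPMI 1640 with 5% FBS and 2 mM L-glutamine, seeded at 5000–40,000 cells/well by doubling time, and preincubated 24 h at 37 °C in 5% CO2. Drug is added from DMSO stock diluted in medium, then 48 h. Cells are fixed in cold TCA (final 10%) for 60 min and stained with 0.4% SRB in 1% acetic acid. Growth is expressed as % of untreated control using time-zero plates.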
# [4] = tested on: SK-MEL-28; experiment: Cytotoxicity against human SK-MEL-28 cells assessed as cell growth at 10 uM after 48 hrs by SRB assay; settings: SK-MEL-28, 48 h, read-out: Activity; outline: as §1
# [5] = tested on: 786-0; experiment: Cytotoxicity against human 786-0 cells assessed as cell growth at 10 uM after 48 hrs by SRB assay; settings: 786-0, 48 h, read-out: Activity; outline: as §1
# [6] = tested on: COLO 205; experiment: Cytotoxicity against human COLO205 cells assessed as cell growth at 10 uM after 48 hrs by SRB assay; settings: COLO 205, 48 h, read-out: Activity; outline: as §1
# [7] = tested on: LOX IMVI; experiment: Cytotoxicity against human LOXIMVI cells assessed as cell growth at 10 uM after 48 hrs by SRB assay; settings: read-out: Activity; outline: as §1
# [8] = tested on: A549; experiment: Cytotoxicity against human A549 cells assessed as cell growth at 10 uM after 48 hrs by SRB assay; settings: A549, 48 h, read-out: Activity; outline: as §1
# [9] = tested on: DU-145; experiment: Cytotoxicity against human DU145 cells assessed as cell growth at 10 uM after 48 hrs by SRB assay; settings: DU-145, 48 h, read-out: Activity; outline: as §1
# [10] = tested on: MOLT-4; experiment: Cytotoxicity against human MOLT4 cells assessed as cell growth at 10 uM after 48 hrs by SRB assay; settings: MOLT-4, 48 h, read-out: Activity; outline: as §1
# [11] = tested on: RXF 393; experiment: Cytotoxicity against human RXF393 cells assessed as cell growth at 10 uM after 48 hrs by SRB assay; settings: RXF 393, 48 h, read-out: Activity; outline: as §1
# [12] = tested on: MCF7; experiment: Cytotoxicity against human MCF7 cells assessed as cell growth at 10 uM after 48 hrs by SRB assay; settings: MCF7, 48 h, read-out: Activity; outline: as §1
# [13] = tested on: HL-60(TB); experiment: Cytotoxicity against human HL-60(TB) cells assessed as cell growth at 10 uM after 48 hrs by SRB assay; settings: HL-60, 48 h, read-out: Activity
# Outline: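 NCI-60 single-dose screen: cells grown in RPMI 1640 with 5% FBS and 2 mM L-glutamine, plated at 5000–40,000 cells/well, preincubated 24 h at 37 °C, 5% CO2. Compound dissolved in DMSO, tested at 10^-5 M for 48 h. Cells TCA-fixed, sulforhodamine B stained. Growth expressed as percent of untreated control, referenced to time-zero plates.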
# [14] = tested on: CAKI-1; experiment: Cytotoxicity against human CAKI-1 cells assessed as cell growth at 10 uM after 48 hrs by SRB assay; settings: CAKI-1, 48 h, read-out: Activity; outline: as §1
# [15] = tested on: U-251; experiment: Cytotoxicity against human U251 cells assessed as cell growth at 10 uM after 48 hrs by SRB assay; settings: U-251, 48 h, read-out: Activity; outline: as §2
# [16] = tested on: SN12C; experiment: Cytotoxicity against human SN12C cells assessed as cell growth at 10 uM after 48 hrs by SRB assay; settings: read-out: Activity; outline: as §1
# [17] = Cytotoxicity against human Hs578T cells assessed as cell growth at 10 uM after 48 hrs by SRB assay; settings: Hs-578T, read-out: Activity; outline: as §1
# [18] = tested on: NCI-H460; experiment: Cytotoxicity against human NCI-H460 cells assessed as cell growth at 10 uM after 48 hrs by SRB assay; settings: NCI-H460, 48 h, read-out: Activity; outline: as §1
# [19] = Cytotoxicity against human UACC257 cells assessed as cell growth at 10 uM after 48 hrs by SRB assay; settings: UACC-257, 48 h, read-out: Activity; outline: as §2
# [20] = tested on: IGROV-1; experiment: Cytotoxicity against human IGROV1 cells assessed as cell growth at 10 uM after 48 hrs by SRB assay; settings: IGROV-1, 48 h, read-out: Activity; outline: as §1
# [21] = tested on: NCI-H322M; experiment: Cytotoxicity against human NCI-H322M cells assessed as cell growth at 10 uM after 48 hrs by SRB assay; settings: read-out: Activity; outline: as §1
# [22] = tested on: SF-295; experiment: Cytotoxicity against human SF295 cells assessed as cell growth at 10 uM after 48 hrs by SRB assay; settings: SF-295, 48 h, read-out: Activity; outline: as §1
# [23] = tested on: HCT-116; experiment: Cytotoxicity against human HCT116 cells assessed as cell growth at 10 uM after 48 hrs by SRB assay; settings: HCT-116, 48 h, read-out: Activity; outline: as §1
# [24] = tested on: SW-620; experiment: Cytotoxicity against human SW620 cells assessed as cell growth at 10 uM after 48 hrs by SRB assay; settings: SW-620, 48 h, read-out: Activity; outline: as §2
# [25] = Cytotoxicity against human OVCAR5 cells assessed as cell growth at 10 uM after 48 hrs by SRB assay; settings: OVCAR-5, 48 h, read-out: Activity; outline: as §1
# [26] = tested on: HOP-62; experiment: Cytotoxicity against human HOP62 cells assessed as cell growth at 10 uM after 48 hrs by SRB assay; settings: HOP-62, 48 h, read-out: Activity; outline: as §1
# [27] = tested on: RPMI-8226; experiment: Cytotoxicity against human RPMI8226 cells assessed as cell growth at 10 uM after 48 hrs by SRB assay; settings: RPMI-8226, 48 h, read-out: Activity; outline: as §1
# [28] = tested on: OVCAR-3; experiment: Cytotoxicity against human OVCAR3 cells assessed as cell growth at 10 uM after 48 hrs by SRB assay; settings: OVCAR-3, 48 h, read-out: Activity; outline: as §1
# [29] = tested on: MDA-MB-231; experiment: Cytotoxicity against human MDA-MB-231 cells assessed as cell growth at 10 uM after 48 hrs by SRB assay; settings: MDA-MB-231, 48 h, read-out: Activity; outline: as §1
# [30] = tested on: K562; experiment: Cytotoxicity against human K562 cells assessed as cell growth at 10 uM after 48 hrs by SRB assay; settings: K562, 48 h, read-out: Activity; outline: as §1
Compound,growth at 10 µM [1] [%],growth at 10 µM [2] [%],growth at 10 µM [3] [%],growth at 10 µM [4] [%],growth at 10 µM [5] [%],growth at 10 µM [6] [%],growth at 10 µM [7] [%],growth at 10 µM [8] [%],growth at 10 µM [9] [%],growth at 10 µM [10] [%],growth at 10 µM [11] [%],growth at 10 µM [12] [%],growth at 10 µM [13] [%],growth at 10 µM [14] [%],growth at 10 µM [15] [%],growth at 10 µM [16] [%],growth at 10 µM [17] [%],growth at 10 µM [18] [%],growth at 10 µM [19] [%],growth at 10 µM [20] [%],other results
Cc1ccc(-c2csc3nc(-n4nc(C)cc4C)cn23)cc1,125,112,90.5,94.8,105,106,92.8,98.6,116,98.4,105,89.7,106,83.5,95,98.1,97,102,108,107,growth at 10 µM [21]: 96.4%; growth at 10 µM [22]: 88.5%; growth at 10 µM [23]: 97%; growth at 10 µM [24]: 106%; growth at 10 µM [25]: 113%; growth at 10 µM [26]: 104%; growth at 10 µM [27]: 90.3%; growth at 10 µM [28]: 115%; growth at 10 µM [29]: 88.8%; growth at 10 µM [30]: 109%
CC1=NN(c2cn3c(-c4ccc(C)cc4)csc3n2)C(=O)C1,114,102,74.1,98.5,101,106,93,98.3,113,78.9,95.9,91.8,110,84.5,94.1,96.4,109,105,100,101,growth at 10 µM [21]: 105%; growth at 10 µM [23]: 94.4%; growth at 10 µM [24]: 105%; growth at 10 µM [25]: 124%; growth at 10 µM [26]: 99.2%; growth at 10 µM [27]: 93.6%; growth at 10 µM [28]: 110%; growth at 10 µM [29]: 79%; growth at 10 µM [30]: 80.5%
O=C1CC(=O)N(c2cn3c(-c4ccccc4)csc3n2)N1,102,102,85,96.4,104,100,86.9,92.9,106,101,89.7,85.8,120,75.9,84.2,92.2,101,104,97.6,91.5,growth at 10 µM [21]: 98.1%; growth at 10 µM [23]: 95.5%; growth at 10 µM [24]: 107%; growth at 10 µM [25]: 104%; growth at 10 µM [26]: 85.9%; growth at 10 µM [27]: 93%; growth at 10 µM [28]: 99%; growth at 10 µM [29]: 85.7%; growth at 10 µM [30]: 94.2%
O=C1CN2C(c3ccccc3)=CSC2=N1,114,106,90.3,105,104,102,89.4,98.3,112,95.4,102,88.5,114,78.7,93.9,91.5,103,105,103,104,growth at 10 µM [21]: 116%; growth at 10 µM [23]: 97.6%; growth at 10 µM [24]: 94.8%; growth at 10 µM [25]: 113%; growth at 10 µM [26]: 93.6%; growth at 10 µM [27]: 94.4%; growth at 10 µM [28]: 111%; growth at 10 µM [29]: 96.7%; growth at 10 µM [30]: 88.8%
